In ChEMBL document CHEMBL4049426, “Identification of the Clinical Candidate (R)-(1-(4-Fluorophenyl)-6-((1-methyl-1H-pyrazol-4-yl)sulfonyl)-4,4a,5,6,7,8-hexahydro-1H-pyrazolo[3,4-g]isoquinolin-4a-yl)(4-(trifluoromethyl)pyridin-2-yl)methanone (CORT125134): A Selective Glucocorticoid Receptor (GR) Antagonist” (J Med Chem, 2017):

Assays:
Glucocorticoid receptor [1] = biological target: T1, Glucocorticoid receptor (Homo sapiens, UniProt P04150); assay: Displacement of fluormone GS Red from human glucocorticoid receptor after 4 hrs by fluorescence polarization assay
T1 sequence (P04150 whole entry): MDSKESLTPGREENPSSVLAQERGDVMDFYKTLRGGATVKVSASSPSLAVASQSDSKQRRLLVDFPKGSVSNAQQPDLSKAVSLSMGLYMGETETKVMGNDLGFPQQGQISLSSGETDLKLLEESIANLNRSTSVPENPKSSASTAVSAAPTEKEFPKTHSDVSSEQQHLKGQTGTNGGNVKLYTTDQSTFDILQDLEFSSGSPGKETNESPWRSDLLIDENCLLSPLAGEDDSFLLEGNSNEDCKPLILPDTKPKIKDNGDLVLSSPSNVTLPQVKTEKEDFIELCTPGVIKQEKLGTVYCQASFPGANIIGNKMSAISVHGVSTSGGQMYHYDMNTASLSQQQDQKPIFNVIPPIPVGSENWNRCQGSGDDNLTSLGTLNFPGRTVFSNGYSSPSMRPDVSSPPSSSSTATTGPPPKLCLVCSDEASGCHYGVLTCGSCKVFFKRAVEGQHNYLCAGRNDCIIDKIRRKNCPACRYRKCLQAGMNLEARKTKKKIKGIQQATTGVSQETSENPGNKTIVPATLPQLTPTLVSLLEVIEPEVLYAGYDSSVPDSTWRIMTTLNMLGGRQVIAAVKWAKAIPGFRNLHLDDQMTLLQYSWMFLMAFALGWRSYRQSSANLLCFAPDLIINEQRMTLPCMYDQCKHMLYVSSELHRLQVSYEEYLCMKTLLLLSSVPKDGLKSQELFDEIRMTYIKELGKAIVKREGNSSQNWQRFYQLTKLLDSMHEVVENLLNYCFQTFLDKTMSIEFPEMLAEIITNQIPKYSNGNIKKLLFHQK

Glucocorticoid receptor [2] = biological target: T1, Glucocorticoid receptor; assay: Antagonist activity at glucocorticoid receptor in human HepG2 cells assessed as inhibition of dexamethasone-induced tyrosine amino transferase activity preincubated for 30 mins followed by dexamethasone addition measured after 20 hrs; type: cell-based
[3] = Cmax in Sprague-Dawley CD-1 rat plasma at 3 mg/kg, po administered as cassette dose via gavage measured up to 24 hrs by LC/MS analysis; type: ADME, organism-based; set-up: dose 3 mg/kg, route oral
Outline: (§1)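 Three male Sprague Dawley CD-1 rats (220-250g) with jugular vein catheters; three test compounds plus a reference dosed together by oral gavage, 3mg/kg each, in DMSO:0.5% methylcellulose 10:90 (0.6mg/mL per compound), 5mL/kg. Plasma sampled pre-dose and at 0.25, 0.5, 1, 2, 4, 6, 8, 24 h; LC/MS.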

[4] = AUC in Sprague-Dawley CD-1 rat plasma at 3 mg/kg, po administered as cassette dose via gavage measured up to 24 hrs by LC/MS analysis; type: ADME, organism-based; set-up: time < 24 hr, dose 3 mg/kg, route oral; outline: as §1
[5] = Cmax in Sprague-Dawley CD-1 rat plasma at 5 mg/kg, po administered through gavage measured up to 24 hrs by LC/MS analysis; type: ADME, organism-based; set-up: dose 5 mg/kg, route oral
Outline: (§2)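 Jugular-catheterized male Sprague Dawley CD-1 rats (220-250g). Oral arm: five rats, 5mg/kg gavage, 1mg/mL in DMSO:0.5% methylcellulose 10:90, 5mL/kg, sampled pre-dose and 0.25-24 h. i.v. arm: three rats, 1mg/kg, 0.5mg/mL in DMSO:PEG400:propylene glycol 10:45:45, sampled pre-dose and 0.08-24 h. Plasma by LC/MS.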

[6] = AUC in Sprague-Dawley CD-1 rat plasma at 5 mg/kg, po administered through gavage measured up to 24 hrs by LC/MS analysis; type: ADME, organism-based; set-up: dose 5 mg/kg, time < 24 hr, route oral; outline: as §2
[7] = Oral bioavailability in Sprague-Dawley CD-1 rat plasma at 5 mg/kg administered through gavage measured up to 24 hrs by LC/MS analysis; type: ADME, organism-based; outline: as §2
[8] = Cmax in monkey plasma at 20 mg/kg, po measured up to 24 hrs by LC/MS analysis; type: ADME, organism-based, Macaca mulatta; set-up: dose 20 mg/kg, route oral; settings: rhesus monkey
Outline: (§3)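 Monkey i.v./p.o. study: oral 20mg/kg in 10% DMSO, 0.1% Tween 80, 0.5% hydroxypropylmethylcellulose in water; i.v. dose 1mg/kg.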

[9] = AUC in monkey plasma at 20 mg/kg, po measured up to 24 hrs by LC/MS analysis; type: ADME, organism-based, Macaca mulatta; set-up: dose 20 mg/kg, time < 24 hr, route oral; settings: rhesus monkey; outline: as §3
[10] = Oral bioavailability in monkey plasma at 20 mg/kg measured up to 24 hrs by LC/MS analysis; type: ADME, organism-based, Macaca mulatta; settings: rhesus monkey; outline: as §3

Compound	Ki (Glucocorticoid receptor [1]) [nM]	Ki (Glucocorticoid receptor [2]) [nM]	Cmax [3] [ng/mL]	AUC at 24 h [4] [ng·h/mL]	further results
O=C(c1nccs1)[C@]12Cc3cnn(-c4ccc(F)cc4)c3C=C1CCN(S(=O)(=O)c1ccc(F)c(F)c1)C2	0.23	37			
CCn1nccc1S(=O)(=O)N1CC[C@H]2Cc3c(cnn3-c3ccc(F)cc3)C[C@]2(C(=O)c2cc(C(F)(F)F)ccn2)C1		68			
Cc1cccc(S(=O)(=O)N2CCC3=Cc4c(cnn4-c4ccc(F)cc4)C[C@]3(C(=O)c3cccc(C)n3)C2)c1	0.2	14			
O=C(c1nccs1)[C@]12Cc3cnn(-c4ccc(F)cc4)c3C=C1CCN(S(=O)(=O)c1cccc(C(F)(F)F)c1)C2	0.48	17	103	446	
Cn1cc(S(=O)(=O)N2CC[C@H]3Cc4c(cnn4-c4ccc(F)cc4)C[C@]3(C(=O)c3cc(C(F)(F)F)ccn3)C2)nn1		60			
O=C(c1ccccn1)[C@]12Cc3cnn(-c4ccc(F)cc4)c3C=C1CCN(S(=O)(=O)c1ccc(C(F)(F)F)cc1)C2 [DAZUCORILANT]		12			
Cn1ccc(S(=O)(=O)N2CC[C@H]3Cc4c(cnn4-c4ccc(F)cc4)C[C@]3(C(=O)c3cc(C(F)(F)F)ccn3)C2)n1		24			
O=C(c1ccccn1)[C@]12Cc3cnn(-c4ccc(F)cc4)c3C=C1CCN(S(=O)(=O)c1ccc(C(F)(F)F)c(F)c1)C2			125	726	
Cn1ncc(S(=O)(=O)N2CC[C@H]3Cc4c(cnn4-c4ccc(F)cc4)C[C@]3(C(=O)c3cc(C(F)(F)F)ccn3)C2)n1 [EXICORILANT]		12			Cmax [5]: 1260 ng/mL; AUC at 24 h [6]: 9420 ng·h/mL; bioavailability [7]: 100%
Cn1nncc1S(=O)(=O)N1CCC2=Cc3c(cnn3-c3ccc(F)cc3)C[C@]2(C(=O)c2cc(C(F)(F)F)ccn2)C1		31			
O=C(c1nccs1)[C@]12Cc3cnn(-c4ccc(F)cc4)c3C=C1CCN(S(=O)(=O)c1ccc(Cl)c(Cl)c1)C2	0.59	16	197	1220	
Cc1cccc(S(=O)(=O)N2CCC3=Cc4c(cnn4-c4ccc(F)cc4)C[C@]3(C(=O)c3ccccn3)C2)c1			31	83	
Cc1csc(C(=O)[C@]23Cc4cnn(-c5ccc(F)cc5)c4C=C2CCN(S(=O)(=O)c2cccc(C(F)(F)F)c2)C3)n1	0.88	63			
Cc1c(S(=O)(=O)N2CCC3=Cc4c(cnn4-c4ccc(F)cc4)C[C@]3(C(=O)c3cc(C(F)(F)F)ccn3)C2)cnn1C		12	110	283	
N#Cc1cccc(S(=O)(=O)N2CCC3=Cc4c(cnn4-c4ccc(F)cc4)C[C@]3(C(=O)c3ccccn3)C2)c1			140	239	
Cn1cc(S(=O)(=O)N2CC[C@H]3Cc4c(cnn4-c4ccc(F)cc4)C[C@]3(C(=O)c3cc(C(F)(F)F)ccn3)C2)cn1		34			
Cn1nncc1S(=O)(=O)N1CC[C@H]2Cc3c(cnn3-c3ccc(F)cc3)C[C@]2(C(=O)c2cc(C(F)(F)F)ccn2)C1		120			
Cc1n[nH]c(C)c1S(=O)(=O)N1CCC2=Cc3c(cnn3-c3ccc(F)cc3)C[C@]2(C(=O)c2cc(C(F)(F)F)ccn2)C1		69			
O=C(c1ccccn1)[C@]12Cc3cnn(-c4ccc(F)cc4)c3C=C1CCN(S(=O)(=O)c1ccc(F)c(F)c1)C2			215	974	
O=C(c1ccccn1)[C@]12Cc3cnn(-c4ccc(F)cc4)c3C[C@@H]1CCN(S(=O)(=O)c1cccc(C(F)(F)F)c1)C2		44			
Cn1cc(S(=O)(=O)N2CCC3=Cc4c(cnn4-c4ccc(F)cc4)C[C@]3(C(=O)c3ccccn3)C2)cn1		28	150	780	

More lines, main results first:

Ki (Glucocorticoid receptor [1]) [nM]	Ki (Glucocorticoid receptor [2]) [nM]	Cmax [3] [ng/mL]	AUC at 24 h [4] [ng·h/mL]	Compound	further results
0.32	7.4	30	135	Cc1cnc(C(=O)[C@]23Cc4cnn(-c5ccc(F)cc5)c4C=C2CCN(S(=O)(=O)c2ccc(Cl)c(Cl)c2)C3)s1	
	6.6	291	863	Cn1ccc(S(=O)(=O)N2CCC3=Cc4c(cnn4-c4ccc(F)cc4)C[C@]3(C(=O)c3cc(C(F)(F)F)ccn3)C2)n1	Cmax [5]: 510 ng/mL; AUC at 24 h [6]: 986 ng·h/mL; bioavailability [7]: 68%
0.32	4.8	20	49	N#Cc1cccc(S(=O)(=O)N2CCC3=Cc4c(cnn4-c4ccc(F)cc4)C[C@]3(C(=O)c3cc(C(F)(F)F)ccn3)C2)c1	
0.14	5.7	113	421	Cc1ccnc(C(=O)[C@]23Cc4cnn(-c5ccc(F)cc5)c4C=C2CCN(S(=O)(=O)c2ccc(F)c(F)c2)C3)c1	
1.3	7.4	30	135	Cc1cnc(C(=O)[C@]23Cc4cnn(-c5ccc(F)cc5)c4C=C2CCN(S(=O)(=O)c2ccc(F)c(F)c2)C3)s1	
0.15	4.5	70	217	Cc1ccnc(C(=O)[C@]23Cc4cnn(-c5ccc(F)cc5)c4C=C2CCN(S(=O)(=O)c2cccc(C#N)c2)C3)c1	
0.42	7.5	48	173	Cc1ccnc(C(=O)[C@]23Cc4cnn(-c5ccc(F)cc5)c4C=C2CCN(S(=O)(=O)c2ccc(C(F)(F)F)c(F)c2)C3)c1	
	7.6			O=C(c1cc(C(F)(F)F)ccn1)[C@]12Cc3cnn(-c4ccc(F)cc4)c3C=C1CCN(S(=O)(=O)c1cn[nH]c1)C2	
0.21	5.1			Cc1ccnc(C(=O)[C@]23Cc4cnn(-c5ccc(F)cc5)c4C=C2CCN(S(=O)(=O)c2cccc(C(F)(F)F)c2)C3)c1	
0.08	3.3	11	44	Cc1cccc(S(=O)(=O)N2CCC3=Cc4c(cnn4-c4ccc(F)cc4)C[C@]3(C(=O)c3cc(C)ccn3)C2)c1	
	10			CCn1nccc1S(=O)(=O)N1CCC2=Cc3c(cnn3-c3ccc(F)cc3)C[C@]2(C(=O)c2cc(C(F)(F)F)ccn2)C1	Cmax [5]: 511 ng/mL; AUC at 24 h [6]: 1530 ng·h/mL; bioavailability [7]: 52%; Cmax [8]: 20.8 ng/mL; AUC at 24 h [9]: 193 ng·h/mL; bioavailability [10]: 1.5%
0.14	4.3			Cc1ccnc(C(=O)[C@]23Cc4cnn(-c5ccc(F)cc5)c4C=C2CCN(S(=O)(=O)c2cc(F)cc(F)c2)C3)c1	
0.19	1.7			CCc1ccnc(C(=O)[C@]23Cc4cnn(-c5ccc(F)cc5)c4C=C2CCN(S(=O)(=O)c2cccc(C#N)c2)C3)c1	
	4.6	126	701	CCn1cc(S(=O)(=O)N2CCC3=Cc4c(cnn4-c4ccc(F)cc4)C[C@]3(C(=O)c3cc(C(F)(F)F)ccn3)C2)cn1	
0.29	10			Cc1cnc(C(=O)[C@]23Cc4cnn(-c5ccc(F)cc5)c4C=C2CCN(S(=O)(=O)c2cccc(C(F)(F)F)c2)C3)s1	
0.12	9.2	72	143	O=C(c1ccccn1)[C@]12Cc3cnn(-c4ccc(F)cc4)c3C=C1CCN(S(=O)(=O)c1cc(F)cc(F)c1)C2	
	3.1	255	860	Cn1ncc(S(=O)(=O)N2CCC3=Cc4c(cnn4-c4ccc(F)cc4)C[C@]3(C(=O)c3cc(C(F)(F)F)ccn3)C2)n1 [NENOCORILANT]	
0.14	7.5			Cc1ccc(C(=O)[C@]23Cc4cnn(-c5ccc(F)cc5)c4C=C2CCN(S(=O)(=O)c2cccc(C)c2)C3)nc1	
	9.7	91.5	450	Cn1cc(S(=O)(=O)N2CCC3=Cc4c(cnn4-c4ccc(F)cc4)C[C@]3(C(=O)c3cc(C(F)(F)F)ccn3)C2)nn1	
